# Measurements: ChEMBL document CHEMBL1649420, “Identifying chelators for metalloprotein inhibitors using a fragment-based approach” (J Med Chem, 2011)
# Tests used:
# [1] = molecular target: T1, Lethal factor (Bacillus anthracis) (UniProt P15917); settings: at 1 mM
# T1 sequence (whole entry): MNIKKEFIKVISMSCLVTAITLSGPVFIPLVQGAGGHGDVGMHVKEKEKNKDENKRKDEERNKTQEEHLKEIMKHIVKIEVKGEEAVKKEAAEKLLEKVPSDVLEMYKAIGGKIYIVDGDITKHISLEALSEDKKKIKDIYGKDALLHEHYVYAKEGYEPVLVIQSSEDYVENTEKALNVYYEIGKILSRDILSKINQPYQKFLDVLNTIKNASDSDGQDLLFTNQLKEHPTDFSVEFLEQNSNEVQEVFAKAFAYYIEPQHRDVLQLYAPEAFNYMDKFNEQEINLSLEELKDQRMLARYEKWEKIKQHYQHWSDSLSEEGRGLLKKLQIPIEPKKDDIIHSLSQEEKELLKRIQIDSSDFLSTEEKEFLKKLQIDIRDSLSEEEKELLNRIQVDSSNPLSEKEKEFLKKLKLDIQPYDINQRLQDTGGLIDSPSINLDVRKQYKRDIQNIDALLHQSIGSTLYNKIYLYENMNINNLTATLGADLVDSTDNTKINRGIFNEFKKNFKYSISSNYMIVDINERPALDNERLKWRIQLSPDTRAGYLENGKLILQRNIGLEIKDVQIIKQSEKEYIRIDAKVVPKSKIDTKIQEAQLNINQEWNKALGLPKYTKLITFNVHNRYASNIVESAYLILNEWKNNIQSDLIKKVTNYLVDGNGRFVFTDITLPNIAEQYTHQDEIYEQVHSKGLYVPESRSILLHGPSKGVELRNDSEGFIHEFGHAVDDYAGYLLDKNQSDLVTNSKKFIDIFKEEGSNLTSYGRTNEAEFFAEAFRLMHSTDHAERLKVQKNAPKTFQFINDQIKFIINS
# [2] = molecular target: Neutrophil collagenase (Homo sapiens) (UniProt P22894); settings: at 1 mM;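 note: recombinant human MMP8 enzyme, percent inhibition read after 30 min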
# [3] = molecular target: 72 kDa type IV collagenase (Homo sapiens, UniProt P08253); test: Inhibition of human recombinant MMP2 after 30 mins
# Procedure, shortened: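 Enzyme (1.16 U) preincubated 30 min at 37 °C with fragment in 50 mM HEPES, 10 mM CaCl2, 0.05% Brij-35, pH 7.5. Fluorogenic Mca peptide substrate (4 μM final) then added. Rate of fluorescence increase compared with no-inhibitor control (100%). Single-point 25 μM final for the 8-hydroxyquinoline sublibrary. IC50 fitted to dose-response curves from serial dilutions of DMSO stocks.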
# Chain of Neutrophil collagenase (Homo sapiens) (P22894 101-467 limits assumed): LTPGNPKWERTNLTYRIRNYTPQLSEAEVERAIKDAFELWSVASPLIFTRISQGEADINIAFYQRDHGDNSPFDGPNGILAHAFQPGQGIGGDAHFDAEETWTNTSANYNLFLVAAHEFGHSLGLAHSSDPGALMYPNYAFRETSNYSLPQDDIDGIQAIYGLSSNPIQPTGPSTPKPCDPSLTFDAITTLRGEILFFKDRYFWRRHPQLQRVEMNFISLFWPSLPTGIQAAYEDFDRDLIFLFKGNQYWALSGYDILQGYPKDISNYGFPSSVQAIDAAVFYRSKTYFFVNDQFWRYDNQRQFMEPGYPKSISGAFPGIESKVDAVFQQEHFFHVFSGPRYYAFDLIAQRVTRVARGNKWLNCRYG
# Chain of 72 kDa type IV collagenase (P08253 whole entry, the tested form may be a part): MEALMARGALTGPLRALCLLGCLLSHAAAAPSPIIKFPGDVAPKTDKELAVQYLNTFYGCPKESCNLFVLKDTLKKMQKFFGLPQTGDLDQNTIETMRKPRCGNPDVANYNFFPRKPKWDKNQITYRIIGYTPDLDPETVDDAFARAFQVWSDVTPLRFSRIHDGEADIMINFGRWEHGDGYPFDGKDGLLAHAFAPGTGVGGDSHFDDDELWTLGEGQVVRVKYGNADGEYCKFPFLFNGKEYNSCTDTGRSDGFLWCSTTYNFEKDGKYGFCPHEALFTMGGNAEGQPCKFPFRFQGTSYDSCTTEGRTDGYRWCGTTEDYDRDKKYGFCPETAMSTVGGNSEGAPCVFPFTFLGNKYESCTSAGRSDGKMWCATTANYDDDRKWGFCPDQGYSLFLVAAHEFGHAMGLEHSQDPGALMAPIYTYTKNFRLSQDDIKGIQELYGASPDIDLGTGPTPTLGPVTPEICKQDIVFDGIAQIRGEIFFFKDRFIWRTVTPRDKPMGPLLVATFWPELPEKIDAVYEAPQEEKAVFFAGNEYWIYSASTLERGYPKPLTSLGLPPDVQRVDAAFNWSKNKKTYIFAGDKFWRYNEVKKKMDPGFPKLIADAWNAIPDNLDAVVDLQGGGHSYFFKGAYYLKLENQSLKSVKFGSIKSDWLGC
SMILES,inhibition [1],inhibition [2],IC50 [3]
Oc1ncccn1,28%,100%,–
C1CNCCNCCN1,59%,104%,–
CC(=O)C(C)C(C)=O,-7%,3%,–
O=C(O)c1ccc(C(=O)O)nc1,18%,-1%,–
[O-][n+]1cccc2cccc(O)c21,59%,64%,–
O=C(O)c1ccccn1,49%,30%,–
Nc1ccc(C(=O)O)c(O)c1,30%,8%,–
Nc1[nH]cnc2ncnc1-2,16%,9%,–
O=c1ccocc1O,29%,43%,–
O=C(O)c1cccc(O)c1O,9%,10%,–
O=C(O)c1cccc(Br)n1,75%,1%,–
Cc1ccc(O)c(C(=O)O)c1,56%,26%,–
Cc1cc(=O)c(O)c(CCl)o1,21%,47%,–
O=c1cc(CCl)occ1O,30%,59%,–
O=C(O)c1ncccc1O,43%,56%,–
Cc1occ(O)c(=O)c1C(=O)O,45%,55%,–
Cc1cc(O)nc(C)n1,18%,11%,–
O=C(O)c1cccc[n+]1[O-],40%,21%,–

SMILES,inhibition [1],inhibition [2],IC50 [3]
O=c1occcc1O,21%,68%,–
O=C(O)c1ccc(F)cc1O,17%,4%,–
O=c1cccccc1O [TROPOLONE],55%,100%,146 µM
Cc1nc(O)nc(O)c1C,28%,2%,–
c1ccc(CNCc2ccccn2)nc1,41%,100%,–
CCCCc1ccc(C(=O)O)nc1,29%,47%,–
Cc1ccc(S(N)(=O)=O)cc1,6%,9%,–
O=C(O)c1nccc2ccccc12,31%,13%,–
Cc1cccc(C(=O)O)c1O,8%,18%,–
Cn1cccc(O)c1=O,1%,13%,–
O=C(O)c1cc(F)ccc1O,16%,-1%,–
O=C(O)c1ccccc1O,6%,14%,–
CCn1ccc(=O)c(O)c1C,10%,29%,–
CC(=O)C1CCCC1=O (stereo not drawn),6%,37%,–
Cc1cc(O)nc(O)n1,8%,11%,–
Cc1cc(=O)c(O)co1,22%,31%,–
Nc1cc(=O)nc(N)[nH]1,34%,4%,–
O=C(O)c1cccc(C(=O)O)n1,83%,17%,–
